{"source": "ChEMBL document CHEMBL1154602", "about": "“Toward a rational design of multitarget-directed antioxidants: merging memoquin and lipoic acid molecular frameworks” (J Med Chem, 2009)", "key": {"[1]": {"test": "Inhibition of amyloid beta (1 to 42) self-aggregation assessed as amyloid fibril formation at 10 uM by thioflavin-T based fluorometric assay", "in_short": "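Self-induced Aβ(1-42) aggregation at 50 μM, test compound at 10 μM; percent inhibition reported with SEM.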"}, "T67 [2]": {"tested_on": "T67", "test": "Antioxidant activity in human T67 cells assessed as inhibition of tert-butyl hydroperoxide-induced ROS production at 10 uM after 24 hrs by fluorescence assay", "type": "functional, cell-based", "in_short": "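T67 cells without sulforaphane pretreatment; ROS formation induced by t-BuOOH; oxidized form tested at 10 μM; significance set at p ≤ 0.05 versus t-BuOOH-treated cells.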"}, "Acetylcholinesterase": {"target": "Acetylcholinesterase (Homo sapiens, UniProt P22303)", "sequence (P22303 whole entry)": "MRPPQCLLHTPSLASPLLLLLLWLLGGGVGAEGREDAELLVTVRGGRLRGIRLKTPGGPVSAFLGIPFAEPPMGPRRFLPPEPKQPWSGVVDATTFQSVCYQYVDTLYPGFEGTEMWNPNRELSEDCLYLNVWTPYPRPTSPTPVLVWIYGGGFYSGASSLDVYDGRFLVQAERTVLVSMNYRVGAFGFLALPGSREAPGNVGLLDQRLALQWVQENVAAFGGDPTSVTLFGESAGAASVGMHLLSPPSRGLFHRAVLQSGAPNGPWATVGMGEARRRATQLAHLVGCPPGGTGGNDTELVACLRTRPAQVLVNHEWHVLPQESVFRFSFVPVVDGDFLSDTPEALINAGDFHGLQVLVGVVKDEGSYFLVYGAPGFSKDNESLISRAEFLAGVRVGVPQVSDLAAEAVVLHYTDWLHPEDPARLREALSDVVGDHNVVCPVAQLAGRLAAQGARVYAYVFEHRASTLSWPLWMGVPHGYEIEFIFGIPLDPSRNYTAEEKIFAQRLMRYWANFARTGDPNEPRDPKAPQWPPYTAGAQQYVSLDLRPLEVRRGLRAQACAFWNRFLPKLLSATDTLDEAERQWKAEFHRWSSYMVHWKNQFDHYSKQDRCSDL", "test": "Inhibition of human recombinant AChE by Ellman's method", "in_short": "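Human recombinant AChE. IC50 is the inhibitor concentration that decreases enzyme activity by 50%. Values are the mean of two independent measurements, each run in triplicate, with SEM.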"}, "T67 [3]": {"tested_on": "T67", "test": "Antioxidant activity in human T67 cells assessed as inhibition of tert-butyl hydroperoxide-induced ROS production at 10 uM after 24 hrs by fluorescence assay in presence of 2.5 uM sulforaphane treated for 24 hrs before compound addition", "type": "functional, cell-based", "in_short": "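T67 cells pretreated with 2.5 μM sulforaphane to raise NQO1 activity; ROS formation induced by t-BuOOH; oxidized form tested at 10 μM; significance set at p ≤ 0.05 versus t-BuOOH + sulforaphane-treated cells.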"}, "Bos taurus [4]": {"species_on_record": "Bos taurus", "test": "Antioxidant activity in bovine heart submitochondrial particles assessed as inhibition of antimycin A-induced ROS production at 10 uM by fluorescence assay", "type": "functional", "in_short": "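Submitochondrial particles given NADH; ROS production triggered by antimycin A addition. Quinone (oxidized) form tested at 10 μM.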"}, "Bos taurus [5]": {"species_on_record": "Bos taurus", "test": "Antioxidant activity in bovine heart submitochondrial particles assessed as inhibition of antimycin A-induced ROS production at 10 uM pretreated for 30 mins with human NQO1 by fluorescence assay", "type": "functional", "in_short": "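Submitochondrial particles given NADH; ROS production triggered by antimycin A. Compound first reduced by 30 min preincubation with purified human NQO1 using NADH as substrate, reaction then stopped with 10 μM dicumarol; tested at 10 μM.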"}, "Cholinesterase": {"target": "Cholinesterase (Homo sapiens, UniProt P06276)", "sequence (P06276 whole entry)": "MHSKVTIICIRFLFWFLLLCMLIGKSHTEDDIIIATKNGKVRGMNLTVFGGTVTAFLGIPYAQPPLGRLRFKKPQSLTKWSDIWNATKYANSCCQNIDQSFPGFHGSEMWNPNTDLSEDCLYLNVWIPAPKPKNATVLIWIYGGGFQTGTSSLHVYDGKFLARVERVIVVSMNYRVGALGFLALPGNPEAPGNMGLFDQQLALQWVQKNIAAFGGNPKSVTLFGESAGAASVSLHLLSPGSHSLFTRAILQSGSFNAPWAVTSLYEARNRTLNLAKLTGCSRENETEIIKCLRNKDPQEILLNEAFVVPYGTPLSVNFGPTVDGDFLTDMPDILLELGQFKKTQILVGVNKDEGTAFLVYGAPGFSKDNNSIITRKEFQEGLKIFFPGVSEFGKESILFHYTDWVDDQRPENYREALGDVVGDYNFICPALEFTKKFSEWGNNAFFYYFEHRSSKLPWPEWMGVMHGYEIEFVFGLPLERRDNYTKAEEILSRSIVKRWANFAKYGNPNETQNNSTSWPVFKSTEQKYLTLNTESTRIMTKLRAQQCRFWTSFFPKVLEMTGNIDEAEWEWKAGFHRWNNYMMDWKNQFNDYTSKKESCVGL", "test": "Inhibition of human recombinant BChE by Ellman's method"}}, "note": "The source made the active and inactive calls. The calls are words filed in the database; no cut-off is given here.", "data": [{"molecule": "CCN(CCCCCCNC1=CC(=O)C(NCCCCCCNC(=O)CCCCC2CCSS2)=CC1=O)Cc1ccccc1OC", "note": "(stereo unspecified)", "values": [{"measurement": "inhibition", "setting": "[1]", "result": 45.4, "unit": "%"}, {"measurement": "Activity", "setting": "T67 [2]", "result": "Active"}, {"measurement": "IC50", "setting": "Acetylcholinesterase", "result": 100, "unit": "nM"}, {"measurement": "Activity", "setting": "T67 [3]", "result": "Active"}, {"measurement": "Activity", "setting": "Bos taurus [4]", "result": "Active"}, {"measurement": "Activity", "setting": "Bos taurus [5]", "result": "Active"}, {"measurement": "IC50", "setting": "Cholinesterase", "result": 4990, "unit": "nM"}]}, {"molecule": "CCN(CCCCCCNC1=CC(=O)C(NCCCNC(=O)CCCCC2CCSS2)=CC1=O)Cc1ccccc1OC", "note": "(stereo unspecified)", "values": [{"measurement": "inhibition", "setting": "[1]", "result": 34.4, "unit": "%"}, {"measurement": "Activity", "setting": "T67 [2]", "result": "Active"}, {"measurement": "IC50", "setting": "Acetylcholinesterase", "result": 150, "unit": "nM"}, {"measurement": "Activity", "setting": "T67 [3]", "result": "Active"}, {"measurement": "Activity", "setting": "Bos taurus [4]", "result": "Active"}, {"measurement": "Activity", "setting": "Bos taurus [5]", "result": "Active"}, {"measurement": "IC50", "setting": "Cholinesterase", "result": 21000, "unit": "nM"}]}, {"molecule": "CCN(CCCCCCNC1=CC(=O)C(NCCCCCCN(CC)Cc2ccccc2OC)=CC1=O)Cc1ccccc1OC", "note": "[MEMOQUIN]", "values": [{"measurement": "IC50", "setting": "Acetylcholinesterase", "result": 1.5, "unit": "nM"}]}, {"molecule": "O=C(CCCCC1CCSS1)NCCCNc1c2c(nc3cc(Cl)ccc13)CCCC2", "note": "(stereo unspecified)", "values": [{"measurement": "inhibition", "setting": "[1]", "result": "< 10", "unit": "%"}, {"measurement": "Activity", "setting": "T67 [3]", "result": "inactive"}]}, {"molecule": "CCN(CCCNC1=CC(=O)C(NCCCNC(=O)CCCCC2CCSS2)=CC1=O)Cc1ccccc1OC", "note": "(stereo unspecified)", "values": [{"measurement": "inhibition", "setting": "[1]", "result": 19.2, "unit": "%"}, {"measurement": "Activity", "setting": "T67 [2]", "result": "Active"}, {"measurement": "IC50", "setting": "Acetylcholinesterase", "result": 190, "unit": "nM"}, {"measurement": "Activity", "setting": "T67 [3]", "result": "Active"}, {"measurement": "Activity", "setting": "Bos taurus [4]", "result": "Active"}, {"measurement": "Activity", "setting": "Bos taurus [5]", "result": "Active"}, {"measurement": "IC50", "setting": "Cholinesterase", "result": 212000, "unit": "nM"}]}, {"molecule": "CCN(CCCNC1=CC(=O)C(NCCCCCCNC(=O)CCCCC2CCSS2)=CC1=O)Cc1ccccc1OC", "note": "(stereo unspecified)", "values": [{"measurement": "inhibition", "setting": "[1]", "result": 31.8, "unit": "%"}, {"measurement": "Activity", "setting": "T67 [2]", "result": "Active"}, {"measurement": "IC50", "setting": "Acetylcholinesterase", "result": 160, "unit": "nM"}, {"measurement": "Activity", "setting": "T67 [3]", "result": "Active"}, {"measurement": "Activity", "setting": "Bos taurus [4]", "result": "Active"}, {"measurement": "Activity", "setting": "Bos taurus [5]", "result": "Active"}, {"measurement": "IC50", "setting": "Cholinesterase", "result": 11100, "unit": "nM"}]}]}
